Experimental data from ChEMBL document CHEMBL5696444 (Nat Commun, 2017).
Activity calls are given as the source filed them. No cut-off for these calls is given here.

Legend:
HCT-116 [1] = experiment: Induction of cell cycle arrest in human HCT-116 cells assessed as G2/M phase at 5 uM incubated for 24 hrs by flow cytometry analysis (Rvb=17.9%); type: functional
[2] = target: Tyrosine-protein kinase JAK2 (Homo sapiens) (UniProt O60674); experiment: Inhibition of JAK2 (unknown origin) at 1000 nM in the presence of ATP by Kinome scan method relative to control
HCT-116 [3] = experiment: Induction of cell cycle arrest in human HCT-116 cells assessed as sub G0/G1 phase at 0.1 uM incubated for 6 hrs by flow cytometry analysis (Rvb=1.6%); type: functional
[4] = target: Homeodomain-interacting protein kinase 1 (Homo sapiens) (UniProt Q86Z02); experiment: Inhibition of HIPK1 (unknown origin) at 1000 nM in the presence of ATP by Kinome scan method relative to control
[5] = target: Casein kinase I isoform alpha (Homo sapiens) (UniProt P48729); experiment: Inhibition of CSNK1A1 (unknown origin) at 1000 nM in the presence of ATP by Kinome scan method relative to control
HCT-116 [6] = experiment: Induction of apoptosis in human HCT-116 cells assessed as early apoptosis at 5 uM incubated for > 6 hrs by annexin V/PI staining based analysis (Rvb=3.29%); type: functional
[7] = target: Serine/threonine-protein kinase PLK1 (Homo sapiens) (UniProt P53350); experiment: Inhibition of PLK1 (unknown origin) at 1000 nM in the presence of ATP by Kinome scan method relative to control
HCT-116 [8] = experiment: Induction of cell cycle arrest in human HCT-116 cells assessed as G2/M phase at 0.5 uM incubated for 24 hrs by flow cytometry analysis (Rvb=17.9%); type: functional
[9] = target: SRSF protein kinase 1 (Homo sapiens) (UniProt Q96SB4); experiment: Inhibition of SRPK1 (unknown origin) at 1110 nM in the presence of ATP by Kinome scan method relative to control; conditions: time > 6.0 hrs
[10] = target: Serine/threonine-protein kinase Chk1 (Homo sapiens) (UniProt O14757); experiment: Inhibition of CHEK1 (unknown origin) at 100 nM in the presence of ATP by Kinome scan method relative to control
[11] = target: Dual specificity tyrosine-phosphorylation-regulated kinase 3 (Homo sapiens) (UniProt O43781); experiment: Inhibition of DYRK3 (unknown origin) at 1110 nM in the presence of ATP by Kinome scan method relative to control; conditions: time > 6.0 hrs
[12] = target: Dual specificity protein kinase CLK1 (Homo sapiens) (UniProt P49759); experiment: Inhibition of CLK (unknown origin) in human 184-hTERT cells assessed as induction in alternative splicing effect in MRPS10-GUCA1B level incubated for 6 hrs by RT-PCR analysis; type: cell-based; conditions: dose 0.2-5 µM
In short: (§1)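 Cells exposed to graded T3 concentrations for 6 h (chosen to avoid cytotoxicity), with a DMSO vehicle control. Total RNA was reverse-transcribed with oligo-dT primers. Targeted splice or conjoined-gene products were quantified by real-time qPCR or by targeted next-generation sequencing. Conjoined-gene isoform expression was normalized to a sequenced housekeeping gene.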

[13] = target: AMP-activated protein kinase (AMPK) alpha-1/beta-1/gamma-1 (Homo sapiens) (UniProt P54619+Q9Y478+Q13131); experiment: Inhibition of AMPK A1/B1/G1 (unknown origin) at 100 nM in the presence of ATP by Kinome scan method relative to control; type: protein-complex assay
[14] = target: Serine/threonine-protein kinase PLK1 (Homo sapiens) (UniProt P53350); experiment: Inhibition of PLK1 (unknown origin) at 100 nM in the presence of ATP by Kinome scan method relative to control
HCT-116 [15] = experiment: Induction of cell cycle arrest in human HCT-116 cells assessed as G0/G1 phase at 5 uM incubated for 24 hrs by flow cytometry analysis (Rvb=35.7%); type: functional
HCT-116 [16] = experiment: Induction of apoptosis in human HCT-116 cells assessed as early apoptosis at 1 uM incubated for > 6 hrs by annexin V/PI staining based analysis (Rvb=3.29%); type: functional
[17] = target: SRSF protein kinase 2 (Homo sapiens) (UniProt P78362); experiment: Inhibition of SRPK2 (unknown origin) at 123 nM in the presence of ATP by Kinome scan method relative to control; conditions: time > 6.0 hrs
[18] = target: Death-associated protein kinase 1 (Homo sapiens) (UniProt P53355); experiment: Inhibition of DAPK1 (unknown origin) at 100 nM in the presence of ATP by Kinome scan method relative to control
[19] = target: Mitogen-activated protein kinase 3 (Homo sapiens) (UniProt P27361); experiment: Inhibition of MAPK3 (unknown origin) at 100 nM in the presence of ATP by Kinome scan method relative to control
[20] = target: cAMP-dependent protein kinase catalytic subunit alpha (Homo sapiens) (UniProt P17612); experiment: Inhibition of PRKACA (unknown origin) at 1000 nM in the presence of ATP by Kinome scan method relative to control
[21] = target: 3-phosphoinositide-dependent protein kinase 1 (PDPK1) (Homo sapiens) (UniProt O15530); experiment: Inhibition of PDK1 Direct (unknown origin) at 100 nM in the presence of ATP by Kinome scan method relative to control
HCT-116 [22] = experiment: Induction of cell cycle arrest in human HCT-116 cells assessed as sub G0/G1 phase at 1 uM incubated for 24 hrs by flow cytometry analysis (Rvb=2.5%); type: functional
[23] = target: Focal adhesion kinase 1 (Homo sapiens) (UniProt Q05397); experiment: Inhibition of PTK2 (unknown origin) at 100 nM in the presence of ATP by Kinome scan method relative to control
[24] = target: Dual specificity protein kinase CLK1 (Homo sapiens) (UniProt P49759); experiment: Inhibition of CLK (unknown origin) in human MDA-MB-468 cells assessed as SRSF6 phosphorylation level incubated for 3 hrs by immunoblot analysis; type: cell-based
HCT-116 [25] = experiment: Induction of apoptosis in human HCT-116 cells assessed as necrosis cells at 5 uM incubated for > 6 hrs by annexin V/PI staining based analysis (Rvb=0.55%); type: functional
[26] = target: Proto-oncogene tyrosine-protein kinase Src (Homo sapiens) (UniProt P12931); experiment: Inhibition of SRC (unknown origin) at 100 nM in the presence of ATP by Kinome scan method relative to control
HCT-116 [27] = experiment: Induction of apoptosis in human HCT-116 cells assessed as viable cells at 1 uM incubated for > 6 hrs by annexin V/PI staining based analysis (Rvb=90.04%); type: functional; conditions: read-out: Activity
[28] = target: Proto-oncogene tyrosine-protein kinase ROS (Homo sapiens) (UniProt P08922); experiment: Inhibition of ROS1 (unknown origin) at 1000 nM in the presence of ATP by Kinome scan method relative to control
HCT-116 [29] = experiment: Induction of cell cycle arrest in human HCT-116 cells assessed as G2/M phase at 0.1 uM incubated for 6 hrs by flow cytometry analysis (Rvb=25.8%); type: functional
[30] = target: Dual specificity protein kinase CLK1 (Homo sapiens) (UniProt P49759); experiment: Inhibition of CLK (unknown origin) in human 184-hTERT cells assessed as induction in alternative splicing effect in S6K canonical isoform incubated for 6 hrs by RT-PCR analysis; type: cell-based; conditions: dose 0.2-5 µM; in short: as §1
[31] = target: PI3-kinase p110-alpha/p85-alpha (Homo sapiens) (UniProt P27986+P42336); experiment: Inhibition of PIK3CA/PIK3R1 (unknown origin) at 1000 nM in the presence of ATP by Kinome scan method relative to control; type: protein-complex assay

Sequence of Dual specificity protein kinase CLK1 (Homo sapiens) (P49759 whole entry, looked up, canonical isoform): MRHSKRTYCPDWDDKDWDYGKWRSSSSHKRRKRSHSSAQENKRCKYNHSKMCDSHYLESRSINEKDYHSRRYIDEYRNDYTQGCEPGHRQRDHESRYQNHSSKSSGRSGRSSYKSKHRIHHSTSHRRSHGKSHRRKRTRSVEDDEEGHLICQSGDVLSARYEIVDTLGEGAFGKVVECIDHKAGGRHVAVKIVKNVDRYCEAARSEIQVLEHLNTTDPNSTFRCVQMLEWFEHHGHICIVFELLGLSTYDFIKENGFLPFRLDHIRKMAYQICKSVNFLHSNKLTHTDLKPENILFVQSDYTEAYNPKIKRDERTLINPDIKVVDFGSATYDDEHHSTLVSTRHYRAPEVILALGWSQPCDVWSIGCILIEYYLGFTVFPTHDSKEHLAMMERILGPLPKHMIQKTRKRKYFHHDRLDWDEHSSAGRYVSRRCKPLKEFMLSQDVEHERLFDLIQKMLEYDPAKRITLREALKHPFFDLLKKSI
Sequence of Serine/threonine-protein kinase PLK1 (Homo sapiens) (P53350 whole entry): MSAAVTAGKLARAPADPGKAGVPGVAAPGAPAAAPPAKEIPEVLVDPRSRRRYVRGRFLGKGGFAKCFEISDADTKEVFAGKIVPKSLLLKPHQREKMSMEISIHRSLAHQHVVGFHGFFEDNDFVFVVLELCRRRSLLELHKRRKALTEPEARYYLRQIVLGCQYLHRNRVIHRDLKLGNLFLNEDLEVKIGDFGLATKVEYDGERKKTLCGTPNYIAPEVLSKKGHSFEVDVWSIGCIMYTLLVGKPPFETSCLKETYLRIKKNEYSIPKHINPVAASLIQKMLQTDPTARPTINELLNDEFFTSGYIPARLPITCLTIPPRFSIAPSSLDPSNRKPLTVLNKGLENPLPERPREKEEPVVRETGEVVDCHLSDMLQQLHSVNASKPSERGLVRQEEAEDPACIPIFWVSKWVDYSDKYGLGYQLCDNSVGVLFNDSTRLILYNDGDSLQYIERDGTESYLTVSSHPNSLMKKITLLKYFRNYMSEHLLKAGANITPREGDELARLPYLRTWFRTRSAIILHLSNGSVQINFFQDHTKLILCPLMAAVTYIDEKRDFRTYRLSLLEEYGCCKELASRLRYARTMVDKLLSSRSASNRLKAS
Sequence of Proto-oncogene tyrosine-protein kinase ROS (Homo sapiens) (P08922 whole entry): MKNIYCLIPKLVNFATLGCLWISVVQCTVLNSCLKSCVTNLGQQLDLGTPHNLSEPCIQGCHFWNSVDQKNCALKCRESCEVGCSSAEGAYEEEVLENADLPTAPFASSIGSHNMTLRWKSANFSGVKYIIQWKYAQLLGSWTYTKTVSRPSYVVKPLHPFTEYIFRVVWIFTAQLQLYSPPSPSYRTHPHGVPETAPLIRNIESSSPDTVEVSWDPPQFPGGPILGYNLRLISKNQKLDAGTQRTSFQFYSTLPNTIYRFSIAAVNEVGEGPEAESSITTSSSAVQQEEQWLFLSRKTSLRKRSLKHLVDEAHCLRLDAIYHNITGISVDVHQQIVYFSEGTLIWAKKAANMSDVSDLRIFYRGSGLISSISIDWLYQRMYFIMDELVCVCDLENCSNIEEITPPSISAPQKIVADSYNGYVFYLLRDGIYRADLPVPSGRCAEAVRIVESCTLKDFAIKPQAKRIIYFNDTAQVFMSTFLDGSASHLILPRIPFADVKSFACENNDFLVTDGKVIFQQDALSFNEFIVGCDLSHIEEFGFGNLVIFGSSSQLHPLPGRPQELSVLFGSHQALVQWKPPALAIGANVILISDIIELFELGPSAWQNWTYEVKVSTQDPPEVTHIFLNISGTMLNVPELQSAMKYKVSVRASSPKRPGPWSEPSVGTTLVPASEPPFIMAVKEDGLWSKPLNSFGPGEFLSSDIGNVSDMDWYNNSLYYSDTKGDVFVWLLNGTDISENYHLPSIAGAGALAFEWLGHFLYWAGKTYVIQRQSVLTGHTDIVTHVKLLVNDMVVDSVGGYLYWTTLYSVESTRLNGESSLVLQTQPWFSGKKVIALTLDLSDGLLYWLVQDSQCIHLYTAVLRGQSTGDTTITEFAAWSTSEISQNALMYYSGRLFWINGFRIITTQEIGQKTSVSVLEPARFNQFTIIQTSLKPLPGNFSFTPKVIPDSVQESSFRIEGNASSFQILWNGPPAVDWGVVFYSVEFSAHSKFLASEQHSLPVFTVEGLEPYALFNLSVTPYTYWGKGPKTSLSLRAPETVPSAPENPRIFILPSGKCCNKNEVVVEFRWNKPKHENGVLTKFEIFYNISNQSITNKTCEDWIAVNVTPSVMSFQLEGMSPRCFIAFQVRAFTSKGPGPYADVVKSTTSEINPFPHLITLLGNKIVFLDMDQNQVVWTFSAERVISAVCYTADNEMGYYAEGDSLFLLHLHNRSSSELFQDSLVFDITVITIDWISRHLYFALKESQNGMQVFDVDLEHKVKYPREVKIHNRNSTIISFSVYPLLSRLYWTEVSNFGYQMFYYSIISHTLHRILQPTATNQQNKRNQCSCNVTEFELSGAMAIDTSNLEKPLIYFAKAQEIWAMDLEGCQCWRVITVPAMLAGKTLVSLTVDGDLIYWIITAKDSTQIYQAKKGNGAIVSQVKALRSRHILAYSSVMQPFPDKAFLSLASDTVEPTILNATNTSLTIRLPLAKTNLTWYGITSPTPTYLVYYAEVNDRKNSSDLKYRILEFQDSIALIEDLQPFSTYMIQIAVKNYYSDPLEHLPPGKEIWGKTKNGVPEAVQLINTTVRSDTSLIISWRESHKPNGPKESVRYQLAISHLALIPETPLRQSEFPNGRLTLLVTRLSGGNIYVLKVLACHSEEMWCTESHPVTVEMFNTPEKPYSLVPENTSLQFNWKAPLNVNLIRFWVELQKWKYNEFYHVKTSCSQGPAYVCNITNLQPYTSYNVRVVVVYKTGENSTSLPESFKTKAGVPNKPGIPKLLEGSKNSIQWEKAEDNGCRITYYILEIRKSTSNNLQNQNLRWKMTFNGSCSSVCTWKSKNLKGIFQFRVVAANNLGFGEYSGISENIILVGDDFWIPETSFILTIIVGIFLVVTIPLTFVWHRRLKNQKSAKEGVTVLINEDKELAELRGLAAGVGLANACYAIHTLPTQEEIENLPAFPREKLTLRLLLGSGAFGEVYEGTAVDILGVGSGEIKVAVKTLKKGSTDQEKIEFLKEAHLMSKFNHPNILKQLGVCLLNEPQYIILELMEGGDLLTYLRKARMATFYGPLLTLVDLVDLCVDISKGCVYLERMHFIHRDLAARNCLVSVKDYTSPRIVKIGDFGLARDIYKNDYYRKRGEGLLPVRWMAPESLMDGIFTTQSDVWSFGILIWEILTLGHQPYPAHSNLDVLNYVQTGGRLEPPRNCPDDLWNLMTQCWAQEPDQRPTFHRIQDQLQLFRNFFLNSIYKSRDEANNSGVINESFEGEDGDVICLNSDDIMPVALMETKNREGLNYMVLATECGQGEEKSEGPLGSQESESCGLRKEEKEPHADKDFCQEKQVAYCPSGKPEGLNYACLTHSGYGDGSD
Sequence of SRSF protein kinase 2 (Homo sapiens) (P78362 whole entry, looked up): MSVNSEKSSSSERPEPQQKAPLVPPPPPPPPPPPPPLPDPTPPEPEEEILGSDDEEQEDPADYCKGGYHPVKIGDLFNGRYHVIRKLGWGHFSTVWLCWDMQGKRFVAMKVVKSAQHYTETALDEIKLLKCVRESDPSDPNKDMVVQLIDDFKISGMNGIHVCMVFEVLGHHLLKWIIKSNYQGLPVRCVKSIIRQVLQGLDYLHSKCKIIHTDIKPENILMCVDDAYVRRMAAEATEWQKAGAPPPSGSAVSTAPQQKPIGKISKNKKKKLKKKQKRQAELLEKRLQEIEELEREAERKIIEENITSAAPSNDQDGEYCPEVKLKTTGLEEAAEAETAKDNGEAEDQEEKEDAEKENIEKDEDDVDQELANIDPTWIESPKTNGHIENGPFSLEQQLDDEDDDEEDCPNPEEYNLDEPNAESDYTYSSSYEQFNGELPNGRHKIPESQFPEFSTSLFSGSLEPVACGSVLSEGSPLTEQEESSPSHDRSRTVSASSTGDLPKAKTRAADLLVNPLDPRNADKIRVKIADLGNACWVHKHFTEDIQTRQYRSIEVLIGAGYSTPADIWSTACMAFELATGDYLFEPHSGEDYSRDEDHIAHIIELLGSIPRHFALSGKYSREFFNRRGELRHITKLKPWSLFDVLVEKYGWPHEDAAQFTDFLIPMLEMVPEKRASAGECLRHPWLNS
Sequence of Casein kinase I isoform alpha (Homo sapiens) (P48729 2-337 limits assumed): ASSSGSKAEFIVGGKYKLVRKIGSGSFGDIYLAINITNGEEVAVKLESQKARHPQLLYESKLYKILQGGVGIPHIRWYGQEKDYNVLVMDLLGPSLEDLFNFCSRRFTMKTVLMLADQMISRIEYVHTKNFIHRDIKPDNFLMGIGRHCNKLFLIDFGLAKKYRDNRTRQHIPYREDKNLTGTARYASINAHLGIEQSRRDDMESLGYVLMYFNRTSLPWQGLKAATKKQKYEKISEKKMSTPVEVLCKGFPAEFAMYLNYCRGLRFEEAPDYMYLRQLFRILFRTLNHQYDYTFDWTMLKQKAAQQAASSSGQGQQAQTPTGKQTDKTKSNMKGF
Sequence of Mitogen-activated protein kinase 3 (Homo sapiens) (P27361 whole entry): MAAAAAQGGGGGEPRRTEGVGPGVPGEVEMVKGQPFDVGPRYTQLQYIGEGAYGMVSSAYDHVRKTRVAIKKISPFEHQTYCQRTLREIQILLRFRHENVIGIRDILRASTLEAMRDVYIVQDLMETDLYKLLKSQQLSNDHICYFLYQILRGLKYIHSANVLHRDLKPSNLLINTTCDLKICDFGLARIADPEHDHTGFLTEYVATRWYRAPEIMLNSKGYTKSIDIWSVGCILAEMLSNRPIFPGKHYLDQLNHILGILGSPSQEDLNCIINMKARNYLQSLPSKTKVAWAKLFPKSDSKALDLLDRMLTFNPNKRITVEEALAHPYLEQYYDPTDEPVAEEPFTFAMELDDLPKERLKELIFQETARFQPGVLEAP

inhibition [2]: -6%
inhibition [4]: 3%
inhibition [5]: -3%
inhibition [7]: 2%
inhibition [9]: -3%
inhibition [10]: 10%
inhibition [11]: 4%
inhibition [12]: Dose-Dependent Effect
inhibition [13]: -2%
inhibition [14]: 8%
inhibition [17]: 2%
inhibition [19]: 6%
inhibition [20]: 4%
inhibition [21]: -1%
inhibition [23]: -9%
inhibition [24]: Active
inhibition [26]: 13%
inhibition [28]: 0%
inhibition [30]: Dose-Dependent Effect
inhibition [31]: 4%
SMILES: CN1CCN(C(=O)C(C)(C)c2ccc(C(=O)Nc3cn4cc(-c5ccncc5)ccc4n3)cc2)CC1 [T3-CLK]
Activity (HCT-116 [1]): 41.2%
Activity (HCT-116 [3]): 1.5%
Activity (HCT-116 [6]): 4.32%
Activity (HCT-116 [8]): 68.1%
Activity (HCT-116 [15]): 13.3%
Activity (HCT-116 [16]): 3.4%
inhibition [18]: -4%
Activity (HCT-116 [22]): 20.4%
Activity (HCT-116 [25]): 0.87%
viability at 1 µM (HCT-116 [27]): 88.4%
Activity (HCT-116 [29]): 30.5%
